This is an account of results in ChEMBL document CHEMBL1152489, “Synthesis and biological evaluation of a novel series of 1,5-benzothiazepine derivatives as potential antimicrobial agents” (2009).

For assay [1], the system named is Staphylococcus epidermidis. The assay is described as follows: Antibacterial activity against Staphylococcus epidermidis ATCC 26069 at 100 ug/disk after 24 hrs by disk diffusion method. It is filed as functional. Particulars: for zone of inhibition at 100 µg/disc: ATCC 26069, 24 h, read-out: IZ. In a few lines: (§1)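 Disk diffusion on media seeded with the organism. Sterile paper discs (6 mm) carried test compound dissolved in DMSO at 12.5, 50, 100 or 200 µg/disc. DMSO-only discs served as controls. Plates were incubated 24 h at 37 °C. The read-out is the growth-inhibition zone diameter in mm, averaged over three trials (±1 mm).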

Assay [2] relates to Staphylococcus aureus. Briefly: Antibacterial activity against Staphylococcus aureus ATCC 25923 at 50 ug/disk after 24 hrs by disk diffusion method. It is filed as functional. Particulars: for zone of inhibition at 50 µg/disc: ATCC 25923, 24 h, read-out: IZ. The procedure, abridged:
as §1
A general note: Agar diffusion results depend on both activity and mobility in agar.

Assay [3] concerns Escherichia coli. Briefly: Antibacterial activity against Escherichia coli ATCC 44752 at 100 ug/disk after 24 hrs by disk diffusion method. It is filed as functional, organism-based. In a few lines:
as §1

The subject of assay [4] is Escherichia coli. Briefly: Antibacterial activity against Escherichia coli ATCC 44752 at 50 ug/disk after 24 hrs by disk diffusion method. It is filed as functional, organism-based. The procedure, abridged:
as §1

Assay [5] relates to Staphylococcus epidermidis. Briefly: Antibacterial activity against Staphylococcus epidermidis ATCC 26069 at 50 ug/disk after 24 hrs by disk diffusion method. It is filed as functional. Particulars: for zone of inhibition at 50 µg/disc: ATCC 26069, 24 h, read-out: IZ. In a few lines: as §1
In assay [6] the test system is Staphylococcus epidermidis. Briefly: Antibacterial activity against Staphylococcus epidermidis ATCC 26069 at 200 ug/disk after 24 hrs by disk diffusion method. It is filed as functional. Particulars: for zone of inhibition at 200 µg/disc: ATCC 26069, 24 h, read-out: IZ. In a few lines:
as §1

Assay [7] relates to Escherichia coli. The assay is described as follows: Antibacterial activity against Escherichia coli ATCC 44752 at 200 ug/disk after 24 hrs by disk diffusion method. It is filed as functional, organism-based. The procedure, abridged:
as §1

Assay [8] deals with Candida albicans. Briefly: Antifungal activity against Candida albicans ATCC 10231 at 200 ug/disk after 24 hrs by disk diffusion method. It is filed as functional. Particulars: for zone of inhibition at 200 µg/disc: ATCC 10231, 24 h, read-out: IZ. In a few lines:
as §1

The subject of assay [9] is Candida albicans. Briefly: Antifungal activity against Candida albicans ATCC 10231 at 100 ug/disk after 24 hrs by disk diffusion method. It is filed as functional. Particulars: for zone of inhibition at 100 µg/disc: ATCC 10231, 24 h, read-out: IZ. In a few lines:
as §1

Assay [10] relates to Staphylococcus aureus. Briefly: Antibacterial activity against Staphylococcus aureus ATCC 25923 at 100 ug/disk after 24 hrs by disk diffusion method. As to conditions: for zone of inhibition at 100 µg/disc: ATCC 25923, 24 h, read-out: IZ. It is filed as functional. In a few lines: as §1
For assay [11], the system named is Staphylococcus aureus. Briefly: Antibacterial activity against Staphylococcus aureus ATCC 25923 at 200 ug/disk after 24 hrs by disk diffusion method. As to conditions: for zone of inhibition at 200 µg/disc: ATCC 25923, 24 h, read-out: IZ. It is filed as functional. The procedure, abridged: as §1
The subject of assay [12] is Candida albicans. Briefly: Antifungal activity against Candida albicans ATCC 10231 at 50 ug/disk after 24 hrs by disk diffusion method. It is filed as functional. Particulars: for zone of inhibition at 50 µg/disc: ATCC 10231, 24 h, read-out: IZ. The procedure, abridged: as §1

The source made the active and inactive calls. The rule behind the calls is not given here.

For the compound `CC(=O)C1=C(C)Nc2cc(Cl)ccc2SC1c1ccc(Cl)cc1` (configuration not stated), the values for the zone of inhibition at 100 µg/disc (in assay [1]; in the assay with Candida albicans [9]; in the assay on Staphylococcus aureus [10]) were 7.5 mm, 11 mm and 7.5 mm, respectively. Also, the zone of inhibition at 50 µg/disc is 7 mm in the assay on Staphylococcus aureus [2], 7 mm in [5] and 10 mm with Candida albicans [12]. For the same compound, the “inhibition zone (IZ)” value with Escherichia coli [3], with Escherichia coli [4] and in the assay with Escherichia coli [7] was “inactive” in each case. The zone of inhibition at 200 µg/disc in [6] amounted to 10 mm; in the assay on Candida albicans [8] it was 13 mm; with Staphylococcus aureus [11], 10 mm.

For `CC(=O)C1=C(C)Nc2cc(Cl)ccc2SC1c1ccc(F)cc1` (configuration not stated), the zone of inhibition at 100 µg/disc worked out at 8 mm in [1], 9 mm in the assay on Candida albicans [9] and 9 mm in the assay on Staphylococcus aureus [10]. The zone of inhibition at 50 µg/disc is 8 mm in the assay with Staphylococcus aureus [2], 7 mm in assay [5] and 8 mm in the assay with Candida albicans [12]. The “inhibition zone (IZ)” value with Escherichia coli [3], with Escherichia coli [4] and in the assay with Escherichia coli [7] was “inactive” throughout. Besides, the results for the zone of inhibition at 200 µg/disc (in assay [6]; in the assay with Candida albicans [8]; in the assay with Staphylococcus aureus [11]) were 8 mm, 10 mm and 9 mm, respectively.

Regarding `CC(=O)C1=C(C)Nc2ccccc2SC1c1ccc(O)cc1` (configuration not stated), the values for the zone of inhibition at 100 µg/disc (in assay [1]; in the assay with Candida albicans [9]; in the assay on Staphylococcus aureus [10]) were 11 mm, 17 mm and 9.5 mm, respectively. Further, the zone of inhibition at 50 µg/disc in the assay with Staphylococcus aureus [2] was 7 mm; in [5], 11 mm; in the assay with Candida albicans [12], 15 mm. The “inhibition zone (IZ)” value in the assay with Escherichia coli [3], in the assay on Escherichia coli [4] and with Escherichia coli [7] was “inactive” each time. In addition, the zone of inhibition at 200 µg/disc stood at 12 mm in assay [6], 17 mm in the assay with Candida albicans [8] and 10 mm in the assay with Staphylococcus aureus [11].

In the case of `CC(=O)C1=C(C)Nc2cc(Cl)ccc2SC1c1ccccc1Cl` (configuration not stated), the results for the zone of inhibition at 100 µg/disc (in assay [1]; with Candida albicans [9]; in the assay with Staphylococcus aureus [10]) were 7 mm, 12 mm and 8 mm, respectively. Also, the zone of inhibition at 50 µg/disc in the assay on Staphylococcus aureus [2] came out at 7 mm; in [5] it was 7 mm; in the assay with Candida albicans [12] it was 10 mm. Further, the “inhibition zone (IZ)” value in the assay with Escherichia coli [3], in the assay on Escherichia coli [4] and in the assay with Escherichia coli [7] was “inactive” in each case. For the same compound, the zone of inhibition at 200 µg/disc in assay [6] is 10 mm; with Candida albicans [8], 15 mm; in the assay on Staphylococcus aureus [11], 11 mm.

Consider `CC(=O)C1=C(C)Nc2ccccc2SC1c1ccc(F)cc1` (configuration not stated), for which the zone of inhibition at 100 µg/disc amounted to 11 mm in [1], 20 mm with Candida albicans [9] and 9 mm with Staphylococcus aureus [10]. Besides, the values for the zone of inhibition at 50 µg/disc (with Staphylococcus aureus [2]; in assay [5]; in the assay on Candida albicans [12]) were 7 mm, 10 mm and 18 mm, respectively. For the same compound, the “inhibition zone (IZ)” value in the assay on Escherichia coli [3], with Escherichia coli [4] and in the assay with Escherichia coli [7] was “inactive” in each case. The values for the zone of inhibition at 200 µg/disc (in assay [6]; in the assay on Candida albicans [8]; with Staphylococcus aureus [11]) were 11 mm, 20 mm and 10 mm, respectively.

With `CCOC(=O)C1=C(C)Nc2ccccc2SC1c1ccccc1Cl` (configuration not stated), the “inhibition zone (IZ)” value (in assay [1]; with Staphylococcus aureus [2]; in the assay on Escherichia coli [3]; in the assay on Escherichia coli [4]; in [5]; in assay [6]) was “inactive” throughout. Moreover, the “inhibition zone (IZ)” value in the assay with Escherichia coli [7], in the assay with Candida albicans [8], in the assay on Candida albicans [9], with Staphylococcus aureus [10], in the assay on Staphylococcus aureus [11] and in the assay on Candida albicans [12] was “inactive” each time.
